Results on 50 compounds are retold here after ChEMBL document CHEMBL1123124, “New antihistaminic N-heterocyclic 4-piperidinamines. 2. Synthesis and antihistaminic activity of 1-[(4-fluorophenyl)methyl]-N-(4-piperidinyl)-1H-benzimidazol-2-a mines” (1985).

The subject of assay [1] is Rattus norvegicus. In words: In vivo antihistaminic activity using compound 48/80 induced lethality test in rat after 2 hr of oral administration. The class given is functional. A digest of the protocol:
(§1)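 Protection was survival for 4 h after challenge. ED50 with confidence limits was calculated by Finney from five rats per dose and at least three doses of a geometric series (0.0025–40 mg/kg). Estimated ED50 used at least two rats per dose.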

The test system of assay [2] is Rattus norvegicus. The assay is described as follows: In vivo antihistaminic activity using compound 48/80 induced lethality test after 1 hr of subcutaneous administration in rat. Conditions: sc. The assay is classed as functional. The gist of the method: as §1

As a reminder, the ED50 is the midpoint of the dose-response relation.

Take `COc1cc(CCN2CCC(Nc3nc4ccccc4n3Cc3ccc(F)cc3)CC2)cc(OC)c1OC.Cl`: the ED50 in assay [1] was 0.63 mg/kg; in assay [2] it was 1.25 mg/kg. For `CC(=O)c1ccc(OCC(O)CN2CCC(Nc3nc4ccccc4n3Cc3ccc(F)cc3)CC2)cc1` (stereo not given) the same measures were 1.25 mg/kg and 0.63 mg/kg. Turning to `CCCCNC(=O)Oc1ccc(CCN2CCC(Nc3nc4ccccc4n3Cc3ccc(F)cc3)CC2)cc1`, the 50% effect level in assay [2] (ED50) was put at a dose of 2.5 mg/kg. As for `Cl.Cn1nnn(CCN2CCC(Nc3nc4ccccc4n3Cc3ccc(F)cc3)CC2)c1=O`, the results for the ED50 in assay [1] and in assay [2] were greater than 2.5 mg/kg and 0.31 mg/kg, respectively.

With `COc1ccccc1CCN1CCC(Nc2nc3ccccc3n2Cc2ccc(F)cc2)CC1`, the ED50 in assay [1] came to 0.63 mg/kg; in assay [2], 1.25 mg/kg. As to `COc1ccc(OCCCN2CCC(Nc3nc4ccccc4n3Cc3ccc(F)cc3)CC2)cc1`, the median effective dose (ED50) in assay [1] and in assay [2] was 0.31 mg/kg throughout. As for `Fc1ccc(Cn2c(NC3CCN(CCc4ccncc4)CC3)nc3ccccc32)cc1`, the ED50 in assay [1] turned out to be 1.25 mg/kg; in assay [2], 0.31 mg/kg. For `CS(=O)(=O)c1ccc(CCN2CCC(Nc3nc4ccccc4n3Cc3ccc(F)cc3)CC2)cc1` the same measures were greater than 2.5 mg/kg and 1.25 mg/kg. On the same counts, the results for `NC(=O)COc1ccc(CCN2CCC(Nc3nc4ccccc4n3Cc3ccc(F)cc3)CC2)cc1` are 2.5 mg/kg and 1.25 mg/kg. For `CSc1ccc(CCN2CCC(Nc3nc4ccccc4n3Cc3ccc(F)cc3)CC2)cc1` the same measures were 1.25 mg/kg and 0.63 mg/kg. For `COc1ccc(CCN2CCC(Nc3nc4ccccc4n3Cc3ccc(F)cc3)CC2)c(OC)c1.Cl`, the ED50 in assay [1] and in assay [2] was 0.31 mg/kg throughout. As to `Cl.Fc1ccc(Cn2c(NC3CCN(CCN4CCOCC4)CC3)nc3ccccc32)cc1`, the values for the ED50 in assay [1] and in assay [2] were 2.5 mg/kg and 0.31 mg/kg, respectively.

As for `COc1ccc(S(=O)(=O)CCCN2CCC(Nc3nc4ccccc4n3Cc3ccc(F)cc3)CC2)cc1`, the 50% effective dose (ED50) in assay [1] worked out at 2.5 mg/kg; in assay [2] it was 0.31 mg/kg.

As for `Br.Br.Fc1ccc(Cn2c(NC3CCNCC3)nc3ccccc32)cc1`, the ED50 in assay [1] came to 1.02 mg/kg; in assay [2] it was 0.056 mg/kg. For `COc1ccc(OC)c(CCN2CCC(Nc3nc4ccccc4n3Cc3ccc(F)cc3)CC2)c1` the same measures were 0.63 mg/kg and 0.63 mg/kg. On the same counts, the results for `O=C(Cc1ccccc1)Oc1ccc(CCN2CCC(Nc3nc4ccccc4n3Cc3ccc(F)cc3)CC2)cc1` are 0.08 mg/kg and 0.31 mg/kg. Turning to `Cc1cc(CCN2CCC(Nc3nc4ccccc4n3Cc3ccc(F)cc3)CC2)ccc1OCc1ccccc1`, in assay [2], the ED50 was greater than 2.5 mg/kg. Take `CCn1nnn(CCN2CCC(Nc3nc4ccccc4n3Cc3ccc(F)cc3)CC2)c1=O`: the ED50 in assay [1] was greater than 2.5 mg/kg; in assay [2], 0.16 mg/kg. On the same counts, the results for `Fc1ccc(Cn2c(NC3CCN(CCc4cccs4)CC3)nc3ccccc32)cc1` are 0.63 mg/kg and 0.16 mg/kg.

On to `Fc1ccc(Cn2c(NC3CCN(CCc4ccc(OCc5ccccc5)cc4)CC3)nc3ccccc32)cc1`, for which it took a dose of 2.5 mg/kg to reach the 50% effect level in assay [2] (ED50). As to `CNC(=O)Oc1ccc(CCN2CCC(Nc3nc4ccccc4n3Cc3ccc(F)cc3)CC2)cc1`, the 50% effective dose (ED50) was found to be 2.5 mg/kg in assay [1] and 1.25 mg/kg in assay [2]. For `OC(COc1ccccc1)CN1CCC(Nc2nc3ccccc3n2Cc2ccc(F)cc2)CC1` (stereo not given) the same measures were 1.25 mg/kg and 0.63 mg/kg. Consider `COc1ccc(C(=O)OCCN2CCC(Nc3nc4ccccc4n3Cc3ccc(F)cc3)CC2)cc1.Cl`, for which the ED50 is 0.63 mg/kg in assay [1] and 0.31 mg/kg in assay [2]. For the compound `COc1cccc(CCN2CCC(Nc3nc4ccccc4n3Cc3ccc(F)cc3)CC2)c1.Cl`, the median effective dose (ED50) in assay [1] and in assay [2] was 0.31 mg/kg throughout.

Regarding `O=C(NCCN1CCC(Nc2nc3ccccc3n2Cc2ccc(F)cc2)CC1)c1ccc(F)cc1`, the values for the ED50 in assay [1] and in assay [2] were 2.5 mg/kg and 0.31 mg/kg, respectively. `Fc1ccc(Cn2c(NC3CCN(CCN(Cc4ccccc4)Cc4ccccc4)CC3)nc3ccccc32)cc1` returned an ED50 in assay [2] greater than 2.5 mg/kg. As for `Cl.N#CCOc1ccc(CCN2CCC(Nc3nc4ccccc4n3Cc3ccc(F)cc3)CC2)cc1`, the ED50 in assay [1] came out at 0.08 mg/kg; in assay [2] it was 0.63 mg/kg. `COc1ccc(CCN2CCC(Nc3nc4ccccc4n3Cc3ccc(F)cc3)CC2)cc1OC`: the ED50 is 0.16 mg/kg in assay [1] and 1.25 mg/kg in assay [2]. As for `Oc1nc2ccccc2n1CCCN1CCC(Nc2nc3ccccc3n2Cc2ccc(F)cc2)CC1`, the ED50 stood at 1.25 mg/kg in assay [1] and 0.31 mg/kg in assay [2].

In the case of `Fc1ccc(Cn2c(NC3CCN(CCNCc4ccccc4)CC3)nc3ccccc32)cc1`, the ED50 in assay [1] was greater than 2.5 mg/kg; in assay [2], 1.25 mg/kg. For `CNC(=O)NCCN1CCC(Nc2nc3ccccc3n2Cc2ccc(F)cc2)CC1` the same measures were greater than 2.5 mg/kg and 0.02 mg/kg. For `Cl.Fc1ccc(Cn2c(NC3CCN(CCc4ccccc4)CC3)nc3ccccc32)cc1` the same measures were 0.63 mg/kg and 0.31 mg/kg. As for `CN(C)CCN1CCC(Nc2nc3ccccc3n2Cc2ccc(F)cc2)CC1`, the 50% effect level in assay [2] (ED50) was put at a dose of 0.63 mg/kg.

Consider `Fc1ccc(Cn2c(NC3CCN(CCc4ccccn4)CC3)nc3ccccc32)cc1`, for which the ED50 in assay [1] was determined as 0.63 mg/kg; in assay [2], 0.16 mg/kg. For `Fc1ccc(Cn2c(NC3CCN(CCCNc4ccccc4)CC3)nc3ccccc32)cc1` the same measures were 2.5 mg/kg and 0.63 mg/kg. Take `Fc1ccc(Cn2c(NC3CCN(CCCCOc4ccccc4)CC3)nc3ccccc32)cc1`: the 50% effective dose (ED50) in assay [1] and in assay [2] was 0.63 mg/kg each time. For `COC(=O)COc1ccc(CCN2CCC(Nc3nc4ccccc4n3Cc3ccc(F)cc3)CC2)cc1`, it took a dose of 2.5 mg/kg to reach the 50% effect level in assay [2] (ED50). Consider `O=C(OCc1ccccc1)Oc1ccc(CCN2CCC(Nc3nc4ccccc4n3Cc3ccc(F)cc3)CC2)cc1`, for which the ED50 was 0.16 mg/kg in assay [1] and 0.31 mg/kg in assay [2]. On the same counts, the results for `COc1ccccc1OCC(O)CN1CCC(Nc2nc3ccccc3n2Cc2ccc(F)cc2)CC1` (stereo not given) are 0.63 mg/kg and 1.25 mg/kg. For `COc1ccc(OCC(O)CN2CCC(Nc3nc4ccccc4n3Cc3ccc(F)cc3)CC2)cc1` (stereo not given) the same measures were 2.5 mg/kg and 1.25 mg/kg. For `Cl.O=C(COc1ccc(CCN2CCC(Nc3nc4ccccc4n3Cc3ccc(F)cc3)CC2)cc1)N1CCCCC1` the same measures were 1.25 mg/kg and 1.25 mg/kg. On to `Cl.N#CC1(c2ccccc2)CCC(N2CCC(Nc3nc4ccccc4n3Cc3ccc(F)cc3)CC2)CC1` (stereo not given), for which the ED50 in assay [2] was greater than 2.5 mg/kg. The same measure, in the same setting: under `C=CCOc1ccc(CCN2CCC(Nc3nc4ccccc4n3Cc3ccc(F)cc3)CC2)cc1.Cl` stands 2.5 mg/kg. With `CC(Cc1ccccc1)N1CCC(Nc2nc3ccccc3n2Cc2ccc(F)cc2)CC1` (stereo not given), in assay [2], it took a dose of 2.5 mg/kg to reach the 50% effect level (ED50). Still for that read-out and setting: under `COc1ccc(SCCCN2CCC(Nc3nc4ccccc4n3Cc3ccc(F)cc3)CC2)cc1` stands 2.5 mg/kg; under `COc1ccc(C(=O)N(CCN2CCC(Nc3nc4ccccc4n3Cc3ccc(F)cc3)CC2)C(=O)c2ccc(OC)cc2)cc1.Cl`, greater than 2.5 mg/kg.

As to `Cc1ccc2nc(NC3CCN(CCc4ccccc4)CC3)n(Cc3ccc(F)cc3)c2c1`, in assay [2], the ED50 is greater than 2.5 mg/kg.

Consider `CCCCOc1ccccc1OCC(O)CN1CCC(Nc2nc3ccccc3n2Cc2ccc(F)cc2)CC1` (stereo not given), for which the 50% effect level in assay [2] (ED50) was put at a dose of 2.5 mg/kg. `Fc1ccc(Cn2c(NC3CCN(CCc4ccccc4)CC3)nc3cc(Cl)ccc32)cc1` had an ED50 in assay [2] greater than 2.5 mg/kg. In assay [2], `Fc1ccc(Cn2c(NC3CCN(CCC=C4c5ccccc5CCc5ccccc54)CC3)nc3ccccc32)cc1` yielded an ED50 greater than 2.5 mg/kg.
